Cneo AK release = Cryptococcus neoformans cell lysis inducers, primary screen, AK release luminescence, single concentration; C. neoformans lysis, adenylate kinase release luminescence, 4 h; normalised: neutral wells 0, clomiphene wells 100; lysis activity, % at 15 µM; 360,000 compounds, 0.2% hits; AID 651654, 2012;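 active = mean lysis activity across replicates of at least 80%, whatever share of replicates individually reach that level; inactive = mean lysis activity below 80%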
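Test system: log-phase Cryptococcus neoformans yeast cells. Input: 5 × 10^6 yeast cells/mL. Medium: fresh YPD growth medium. Doses: single dose. Incubation: static 4 h at 37 °C with compound, 1 h detection. Measured by: luminescent adenylate kinase detection reagent. Read-out: signal increase indicating cell lysis. Benchmarks: Clomiphene.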
PGC1a acetyl inh = inhibitors of PGC1a acetylation signal, primary screen, cell-based, U2OS, AlphaScreen, inhibitor mode. inhibition, % at 15.6 µM. AlphaScreen anti-acetyl-lysine; with virally co-expressed GCN5 acetyltransferase. 350,000 compounds, 0.17% hits;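 active = every replicate shows inhibition of at least 40%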
MITF act = activators of MITF-driven TRPM1 promoter reporter, primary screen, cell-based, SK-MEL-5, luciferase, single point; SK-MEL-5 TRPM1-promoter luciferase, 24 h; % of positive control, neutral wells = 0; activation, % at 12.5 µM; 300,000 compounds, 0.75% hits; AID 588334, 2011;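 active = mean activation of at least 80% with every replicate also reaching 80%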
Wnt bcat act = Wnt/beta-catenin pathway activators, primary screen, cell-based, plate reader, single point. Wnt/beta-catenin reporter cell assay, activator. activation, % at 9.35 µM. 300,000 compounds, 1.2% hits; in the data active = activation above about 30%, passing the limit was not always enough
C2C12 COX5a inh = inhibitors of PGC-1a-driven COX5a expression, dose response, cell-based, C2C12 myotubes, RT-qPCR, cherry-picked samples; shares compounds with PGC1a acetyl inh; AID 743461, 2014; 45 tested, under 10 active; C2C12 myotubes PGC-1a adenovirus; maximal activity, %;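 active = fitted dose curve reaching 40% activity at or below the highest valid dose tested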
AID743468 = change in PGC-1a target gene PDK4 expression, dose response, C2C12 myotubes, RT-qPCR, cherry-pick | shares compounds with PGC1a acetyl inh | 45 tested, under 10 active | PGC-1a adenovirus, PDK4 mRNA qPCR | PDK4 expression increase, % at 19.5 µM;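 active = fitted curve reaching a 40% PDK4 expression rise at or below the top valid tested dose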
Of the large screens only hits and unclear results are named; the others gave an inactive call (follow-up assays come after a bar, where shown). Only some compounds are listed: those with a hit (about 1.5% of all), similar ones and a draw of the others.

COC(=O)[C@H]1[C@H](CO)[C@H]2Cn3c(ccc(C4=CCCCC4)c3=O)[C@@H]1N2C(=O)CC1CC1	none (no result: MITF act, Wnt bcat act)
O=c1[nH]c2ccccc2n1C1CCN(C(c2cc3ccccc3o2)c2nnnn2Cc2ccccc2)CC1 (stereo unspecified)	PGC1a acetyl inh 49 (no result: MITF act) | C2C12 COX5a inh inactive | AID743468 inactive
COC(=O)C[C@]1(C(=O)OC)CN(C#N)N(c2ccc(Cl)cc2)C12c1ccccc1-c1ccccc12	none
C[C@H]1C[C@@H](C)C(=O)[C@@H]([C@H](O)CC2CC(=O)NC(=O)C2)C1	PGC1a acetyl inh 68 (no result: MITF act)
COc1ccc(C#Cc2ccc([C@@H]3[C@H]4CN(C(=O)Cc5ccccc5)CCCCN4[C@H]3CO)cc2)cc1	none (no result: MITF act, Wnt bcat act)
Cn1ncnc2c(=O)n(C)c(=O)nc1-2	PGC1a acetyl inh 100 (no result: Wnt bcat act)
CCC(=O)N1[C@@H]2Cn3c(ccc(C4=CCCC4)c3=O)[C@H]1[C@@H](C(=O)OC)[C@@H]2CO	none (no result: PGC1a acetyl inh, MITF act, Wnt bcat act)
Cc1cccc(S(=O)(=O)N2[C@@H]3c4ccc(-c5cccc(F)c5)c(=O)n4C[C@H]2[C@H](CO)[C@H]3C(=O)O)c1	none (no result: PGC1a acetyl inh, MITF act, Wnt bcat act)
COC(=O)[C@@H]1[C@@H](CO)[C@@H]2Cn3c(ccc(-c4ccccc4F)c3=O)[C@H]1N2C(C)=O	none (no result: PGC1a acetyl inh, MITF act, Wnt bcat act)
